High-throughput results deposited in PubChem by Johns Hopkins Ion Channel Center.
TRPC4 agonist – opens the mouse TRPC4 cation channel. Q9QUQ5. HEK293 TRPC4beta/mu-opioid, Fluo4 calcium fluorescence; active compounds read high. B-score at 10 µM. 310,000 compounds, 0.49% hits. AID 2237;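 active = B-score above 5 SD of library B-scores, and initial fluorescence ratio not above library mean plus 5 SD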;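 note: positive B-score marks a calcium rise read as TRPC4 activation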
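Assay system: HEK293 stable line with TRPC4beta plus mu-opioid receptor. Times: dye 45 min RT, read 110 s. Measured by: kinetic Fluo4 calcium fluorescence. Measure: B score of integrated ratio. Controls: assay buffer as low control, maximal DAMGO as high control.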
TRPC4 potent – allosterically enhances the mouse TRPC4 cation channel. B-score at 10 µM. Q9QUQ5. 310,000 compounds, 0.42% hits. HEK293 TRPC4beta/mu-opioid, DAMGO EC20, Fluo-4 Ca2+ flux; active compounds read high. AID 2227;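 active = B-score of calcium response area above 5 SD of library B-scores, with initial fluorescence ratio within 5 SD of library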
TRPC6 act – activators of mouse TRPC6 channel; HEK293-TRPC6 membrane potential dye fluorescence; active compounds read high; B-score at 10 µM; 310,000 compounds, 0.13% hits; AID 2550;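 active = B-score of the integrated fluorescence ratio above library mean plus 3 SD, and starting fluorescence ratio within library mean plus 5 SD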;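 note: higher score means more depolarization so channel activation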
Target sequence (Q61143 whole entry, looked up): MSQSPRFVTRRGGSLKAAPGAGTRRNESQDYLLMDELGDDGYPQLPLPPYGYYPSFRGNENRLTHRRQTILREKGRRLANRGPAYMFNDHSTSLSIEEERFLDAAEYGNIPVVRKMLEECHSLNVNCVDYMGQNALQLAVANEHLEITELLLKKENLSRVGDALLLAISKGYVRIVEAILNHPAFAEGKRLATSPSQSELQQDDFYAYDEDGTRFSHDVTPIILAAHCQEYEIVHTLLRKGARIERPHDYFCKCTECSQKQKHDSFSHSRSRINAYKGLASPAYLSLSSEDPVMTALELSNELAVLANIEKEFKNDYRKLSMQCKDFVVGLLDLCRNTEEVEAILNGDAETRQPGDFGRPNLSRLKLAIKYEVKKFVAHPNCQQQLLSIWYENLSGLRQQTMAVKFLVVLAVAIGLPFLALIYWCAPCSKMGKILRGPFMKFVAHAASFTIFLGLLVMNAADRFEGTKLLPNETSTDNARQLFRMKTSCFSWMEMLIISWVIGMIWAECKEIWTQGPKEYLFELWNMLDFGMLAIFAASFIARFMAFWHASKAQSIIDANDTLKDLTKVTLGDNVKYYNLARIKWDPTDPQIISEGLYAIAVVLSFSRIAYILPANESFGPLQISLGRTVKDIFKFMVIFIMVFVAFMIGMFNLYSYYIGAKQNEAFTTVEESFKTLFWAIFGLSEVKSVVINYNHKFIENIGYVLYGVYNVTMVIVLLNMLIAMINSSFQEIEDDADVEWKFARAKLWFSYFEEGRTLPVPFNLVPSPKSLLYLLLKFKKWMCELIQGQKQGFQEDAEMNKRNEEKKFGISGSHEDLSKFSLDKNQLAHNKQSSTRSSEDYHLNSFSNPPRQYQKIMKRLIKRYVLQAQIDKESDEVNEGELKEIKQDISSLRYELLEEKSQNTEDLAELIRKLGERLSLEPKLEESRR
TRPC4 inh – blocks the mouse TRPC4 cation channel. 300,000 compounds, 0.39% hits. B-score at 10 µM. AID 2247. Q9QUQ5. HEK293 TRPC4beta/mu-opioid, DAMGO-evoked Fluo4 calcium flux; active compounds read low;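 active = B-score over 3 SD under the library average, no early fluorescence shift, positive overall ratio signal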
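material = TRPC4beta/mu-opioid receptor HEK293 cell line | probe or stimulus = sequential submaximal and maximal DAMGO stimulation | compound dosing = one concentration per compound | measured by = Fluo4 Ca2+ flux fluorescence | evaluation = integrated fluorescence ratio relative to baseline, converted to per-well B score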
TRPC6 inhibitor – blocks the mouse TRPC6 cation channel | Q61143 | HEK293-TRPC6, membrane potential dye, ACh-evoked depolarization; active compounds read low | B-score at 10 µM | 310,000 compounds, 1.1% hits | AID 2553;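 active = B-score under library mean minus 3 SD, initial fluorescence not abnormally high, positive integrated signal ratio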;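 note: B-score derived from integrated fluorescence ratio over the kinetic read; more negative B-score means stronger inhibition of depolarization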
Each line names hits and unclear results; the compound was inactive in the other large screens. Shown are actives, neighbours in structure and some others; about 2.3% of the full set was active somewhere.

Cn1cc(/C=C(\NC(=O)c2ccccc2)C(=O)N2CCOCC2)c2ccccc21	none
Cc1ccc(-n2cc(CNC(C)c3cnn(C)c3C)c(-c3ccc(F)cc3)n2)cc1 (stereo unspecified)	TRPC4 agonist 184
Cc1ccccc1NS(=O)(=O)c1csc(C(N)=O)c1	none
COc1cccc(CN2CC(C(=O)NCc3ncc(C)[nH]3)CCC2=O)c1 (stereo unspecified)	none
O=C(O)c1cccc(Cn2c(Cl)c(/C=N/NC(=O)c3ccco3)sc2=O)c1	none
COc1cc(CN2CCCC(C(=O)Nc3ccccc3Oc3cccnc3)C2)ccc1F (stereo unspecified)	none
O=C(CC1C(=O)NCCN1CC1CCCCC1)NCc1ccc(F)cc1 (stereo unspecified)	none
Cc1oc2cc(Br)c(O)c(Br)c2c1-c1ccccc1	none
O=C(Nc1ccc2c(c1)CCC2)c1ccc(Cl)nc1	TRPC4 inh -6
CCn1c(C)nc2cc(C(=O)N/N=C/c3ccc(O)c(O)c3O)ccc21	TRPC4 potent 14
O=C(Cc1nc2ccccc2[nH]1)c1ccc(Cl)cc1	none
CCOc1ccc(CN(C)CC(=O)NNC(=O)c2ccc(Cl)cc2)cc1OC	TRPC4 potent 17
Cn1c(=O)c2c(nc(N3CCOCC3)n2CC(=O)C23CC4CC(CC(C4)C2)C3)n(C)c1=O	none
COC(=O)c1cc2c(=O)c3ccccc3oc2nc1C	none
O=C(COc1ccc(Cl)cc1)Nc1ccc(C(=O)O)cc1NC(=O)COc1ccc(Cl)cc1	TRPC4 inh -6
CC(C)(C)C(=O)N1CCN(c2ncnc3scc(-c4ccccc4)c23)CC1	none
CCN1CCN(CCC(=O)Nc2ccccc2OC)CC1	TRPC4 potent 19
COC(=O)C1=C(C)N(Cc2ccccc2)C(=O)N[C@H]1c1cccc(C(F)(F)F)c1	TRPC4 potent 10
CSc1sccc1/C=C(/C#N)C(=O)c1ccco1	none
CN(C)/C=C1/C(=O)N(c2ccc([N+](=O)[O-])cc2)N=C1c1ccccc1	none
COc1ccc(S(=O)(=O)NC2CCCC2)c(Cl)c1Cl	TRPC4 potent 11
CCc1cccc(CC)c1NC(=S)NCC(c1cccnc1)N(C)C (stereo unspecified)	TRPC4 agonist 79
CC#CC[N+](C)(C)CCCCCCCCCCCC	TRPC4 inh -8
CC(=O)N1CCN(S(=O)(=O)c2cccc(C(=O)Nc3ccccc3N3CCCC3)c2)CC1	none
C/C(=N\NC(=O)COc1ccc(C)cc1C(C)C)c1ccc(-n2ccnc2)cc1	TRPC4 potent 28
CC(C)c1c(O)nc(SCC(=O)N2CCOCC2)[nH]c1=O	none
Cc1nc2ccccc2c2oc(C(=O)NCCCN3CC(C)CC(C)C3)cc12 (stereo unspecified)	TRPC4 agonist 83
O=C(Cc1ccccc1F)NC1CCCN(Cc2ccc(Cl)cc2)C1 (stereo unspecified)	TRPC4 agonist 44
Cc1ccc(NS(=O)(=O)c2cc(C(=O)NCc3ccccn3)ccc2Cl)cc1C	TRPC4 potent 11
O=[N+]([O-])c1cc(Cl)ccc1N1CCN(c2ccccc2O)CC1	TRPC4 potent 12
Cc1ccc2oc(C(=O)N3CCC(O)(c4ccccc4)CC3)c(C)c2c1	TRPC4 potent 15
Cc1ccc(NC(=O)NCc2ccccn2)cc1Cl	none
O=C(NC1CCOC1)c1ccc(OC2CCN(CCc3ccccc3)CC2)cc1 (stereo unspecified)	none
CC(C)CC1NC(C(=O)O)Cc2c1[nH]c1ccccc21 (stereo unspecified)	none
O=C(NCCn1cccn1)c1ccc(OC2CCN(CCc3ccccc3)CC2)cc1	TRPC4 agonist 66
CCC1CCCCN1S(=O)(=O)c1ccc(C(=O)Nc2nnc(-c3ccccc3Cl)o2)cc1 (stereo unspecified)	TRPC4 agonist 65
O=c1cc(N2CCCCC2)c(-c2ccccc2)nn1Cc1ccccc1Cl	TRPC4 potent 14
CN1CCN(c2nc3c(c(=O)n(C)c(=O)n3C)n2CC(=O)C23CC4CC(CC(C4)C2)C3)CC1	TRPC4 inh -6
Cc1cccc(C(=O)NCCN(C)C)c1	TRPC4 agonist 73
S=c1[nH]nc(-c2ccncc2)n1/N=C/C(Cl)=C\c1ccccc1	TRPC4 potent 12
CC1CN(C(=O)CCC(=O)NCc2ccc(Cl)cc2)c2ccccc2O1 (stereo unspecified)	none
CCOC(=O)C1CCN(c2nc3cc(OC)ccc3cc2C#N)CC1	none
COc1ccc(N2CCN(C3CCCCC3NS(=O)(=O)c3ccc(Cl)cc3)CC2)cc1 (stereo unspecified)	TRPC4 potent 15
Cc1ccc(C(=O)NCc2ccccn2)cc1Cl	TRPC4 potent 10
CC(=O)c1ccc(OCCCC(=O)N(CCC2=CCCCC2)c2c(N)n(Cc3ccccc3)c(=O)[nH]c2=O)cc1	none
O=C(NCc1cccnc1)Nc1cccc(Cl)c1	none
COc1ccc(C(CNC(=O)c2cccc(S(=O)(=O)NCc3ccccc3)c2)N(C)C)cc1 (stereo unspecified)	TRPC4 agonist 159
Cc1ccc(C)c(N(CC(=O)NC2CCCC2)C(=O)c2csnn2)c1	TRPC4 agonist 70, TRPC4 inh -10
CC(=O)N(c1ccc(Cl)cc1)c1cn(C(C)=O)c2ccccc12	none
COc1ccc(NC(=O)c2cccc(N3C(=O)C4CC=C(C)CC4C3=O)c2)c(OC)c1 (stereo unspecified)	TRPC4 inh -6
CCNc1nc(NC(C)C)nc(NS(=O)(=O)c2ccc(C)cc2)n1	none
COc1cc(C2N(c3ccc(Cl)cc3)C(=O)C3CCCN32)cc(OC)c1OC (stereo unspecified)	none
CCOC(=O)c1c(N)sc(C(O)(C(F)(F)F)C(F)(F)F)c1-c1ccccc1	TRPC4 inh -7
CCN1CCN(c2nc(N)c([N+](=O)[O-])c(Nc3ccc(C)cc3)n2)CC1	TRPC4 potent 17
CCc1ccc(OCCOCC(O)CNC2CCCC2)cc1 (stereo unspecified)	TRPC4 inh -5
CCOc1ccc(S(=O)(=O)N2CCOCC2)cc1NC(=O)CSCc1c(C)noc1C	TRPC4 potent 10
O=C(CC1C(=O)NCCN1CC1CCCCC1)NCCc1ccc(F)cc1 (stereo unspecified)	TRPC4 agonist 51
Cc1ccc(N(C(=O)c2snc(C(N)=O)c2N)C(C(=O)NC2CCCC2)c2ccco2)cc1 (stereo unspecified)	none
Cc1sc2nc(CN3CCCC3)nc(NCc3ccncc3)c2c1C	none
COc1ccc(/C=C(\C#N)C(=O)N2CCOCC2)cc1Br	TRPC4 potent 14
CCc1cc(OCCN2C(=O)NC(C)(C)C2=O)ccc1Cl	TRPC4 potent 14
COc1ccccc1NC(=O)COC(=O)c1ccccc1C(=O)N1CCN(c2ccccc2)CC1	TRPC4 potent 11
